Only some compounds are listed: those with a hit (about 3.2% of all), similar ones and a draw of the others.
JNK3 inh: blocks human JNK3 kinase activity; P53779; purified JNK3 kinase activity, HTS; inhibition, % at 8 µM; 0.61% of 60,000 active; in the data active = inhibition above about 17%
BAP1 block: blocks human BAP1 ubiquitin-AMC hydrolysis. Q92560. recombinant BAP1, Ub-AMC hydrolysis fluorescence kinetic; stronger effect = lower value. activity remaining (% of control), % at 20 µM. 0.48% of 72,000 active. AID 436;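 active = activity remaining at or below 50% of control, provided the compound also passes the data quality filters; inactive = the rest, including low values that fail the filters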
Target sequence (Q92560 whole entry, looked up): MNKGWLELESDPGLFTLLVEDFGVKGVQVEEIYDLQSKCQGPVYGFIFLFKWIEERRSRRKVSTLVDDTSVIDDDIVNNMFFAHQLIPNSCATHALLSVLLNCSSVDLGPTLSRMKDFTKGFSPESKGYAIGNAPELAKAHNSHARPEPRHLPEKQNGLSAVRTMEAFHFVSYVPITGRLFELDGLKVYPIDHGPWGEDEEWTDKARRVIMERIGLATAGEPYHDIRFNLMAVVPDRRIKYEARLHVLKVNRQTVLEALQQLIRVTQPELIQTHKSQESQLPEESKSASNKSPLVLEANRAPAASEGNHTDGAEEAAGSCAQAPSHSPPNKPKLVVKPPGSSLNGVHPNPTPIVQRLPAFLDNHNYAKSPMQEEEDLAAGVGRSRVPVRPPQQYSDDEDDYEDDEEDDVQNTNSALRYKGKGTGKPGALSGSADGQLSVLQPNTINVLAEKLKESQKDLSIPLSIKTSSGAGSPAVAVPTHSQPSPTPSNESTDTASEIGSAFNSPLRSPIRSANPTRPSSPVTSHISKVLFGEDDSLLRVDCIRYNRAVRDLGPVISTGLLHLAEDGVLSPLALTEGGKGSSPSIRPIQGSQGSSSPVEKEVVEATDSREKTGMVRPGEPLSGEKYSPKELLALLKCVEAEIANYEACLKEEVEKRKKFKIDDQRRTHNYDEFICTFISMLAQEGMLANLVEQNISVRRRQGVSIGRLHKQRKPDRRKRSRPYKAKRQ
SF-1 act: activates the human nuclear receptor SF-1; Q13285; CHO-K1 Gal4-SF-1 LBD luciferase reporter; % increase over DMSO SF-1-specific signal; activation, % at 10 µM; 1.9% of 65,000 active; AID 522;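 active = activation above the mean activation of all tested compounds plus 3 SD, cut at about 50% in these data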
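System: CHO-K1 cells with Gal4–hSF-1 LBD chimera plus Gal4-driven luciferase; quantity: 4,000 CHO-K1 cells per well; compound: one dose, 10 µM compound, 1% DMSO; times: 20 h compound treatment, 37 °C; measured by: SteadyLite luciferase luminescence; read-out: percent activation versus DMSO; benchmarks: DMSO and mock-transfected background; replicates: one test per compound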
E coli RNAP: inhibitors of Escherichia coli RNA polymerase; E. coli RNA polymerase, fluorescence transcription assay; 0.2% of 62,000 active; inhibition, %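 (tested at 10 µM)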; in the data active = inhibition above about 20%
RORA act: activators of human nuclear receptor RORA. P35398. activation, % at 10 µM. CHO-K1 Gal4-RORA LBD luciferase reporter, luminescence; percent increase over mock-subtracted basal signal. 1.5% of 65,000 active;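 active = activation above the mean of all tested compounds plus 3 SD, cut at about 49% in these data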
BAP1 inh conf: confirmation of human BAP1 enzyme inhibitors; % of control activity, % at 20 µM; purified BAP1, Ub-ethyl ester hydrolysis, HPLC; stronger effect = lower value; shares compounds with BAP1 block; 8% of 310 active;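 active = percent of control activity at or below 60%; inconclusive = HPLC trace unusable from injection failure or solvent front hiding peaks; inactive = the rest, plus ubiquitin peak ratio over a set limit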
Of the large screens only hits and unclear results are named; the others gave an inactive call (follow-up assays come after a bar, where shown).

CC1=CC(C)(C)Nc2ccc(C)cc21	none (not shown: BAP1 block)
CC(=O)C1=C(C)NC(SCC(=O)c2ccc(Cl)c(Cl)c2)=C(C#N)C1c1ccco1 (stereo not drawn)	BAP1 block 45 | BAP1 inh conf 42
Cc1cc(NC(=O)CSc2nnc(COc3cccc(C)c3C)n2C)no1	none
Cc1cc(C)nc(N2CCC(C(=O)NCCc3ccc(F)cc3)CC2)n1	none
Cc1ccc2[nH]c(=O)c(CN(Cc3cccs3)Cc3nnnn3Cc3ccccc3)cc2c1	BAP1 block 45 (no result: JNK3 inh) | BAP1 inh conf inactive
N#C/C(=C\c1ccc[nH]1)Sc1nc2ccccc2s1	BAP1 block 50 | BAP1 inh conf inactive
O=C(NO)c1ccc(C(=O)N(C2CCCCC2)C2CCCCC2)cc1	none
c1ccc(-c2cc(-c3nn4c(-c5ccco5)nnc4s3)c3ccccc3n2)cc1	BAP1 block 20 | BAP1 inh conf inactive
O=C(NCCCn1ccnc1)c1noc2c1CCc1ccccc1-2	none
COc1ccc(NC(=O)NCCN2C(=O)C3C4C=CC(C4)C3C2=O)cc1 (stereo not drawn)	RORA act 66
O=C(NCc1cccnc1)c1cccc2c1C(=O)N(C1CCCCC1)C2	JNK3 inh 25.5
O=C(Cn1cnc2sc(-c3ccccc3)cc2c1=O)NCc1ccco1	BAP1 block 23 | BAP1 inh conf inactive
CCn1c(=NC(=O)c2ccc(N3C(=O)CCC3=O)cc2)sc2c(OC)ccc(OC)c21	BAP1 block 38 | BAP1 inh conf inactive
CCOc1cc2[nH]c(=S)n(CCCCC(=O)NCc3ccco3)c(=O)c2cc1OCC	BAP1 block 35 (no result: JNK3 inh) | BAP1 inh conf inactive
O=C(C1CC1)N1CCN=C1SCc1ccccc1	none
C=CCn1c(SCc2nc(N)nc(N3CCCCC3)n2)nnc1-c1ccco1	none
CCc1cccc2c(C#N)cn(CCOc3ccccc3OC)c12	none
Cn1c(=O)c2c(nc(NCC3CCCO3)n2Cc2ccc(Cl)cc2)n(C)c1=O (stereo not drawn)	none (no result: JNK3 inh, SF-1 act, E coli RNAP, RORA act)
O=C(Nc1ccc(NC(=O)C2CC2)nc1)c1ccco1	SF-1 act 51
COc1ccc(OC)c(NC(=O)c2cc3n(n2)C(C(F)(F)F)CC(c2ccc4c(c2)OCO4)N3)c1 (stereo not drawn)	BAP1 block 45 | BAP1 inh conf inactive
CC(=O)c1cccc(NC(=O)c2cnn3ccccc23)c1	SF-1 act 67
N#C/C(=C\c1cccs1)Sc1nc2ccccc2s1	none
Nc1nc(-c2cccnc2)nn1C(=O)COc1ccccc1	BAP1 block 45.9 | BAP1 inh conf inactive
CSCCC(/C(O)=C(\C#N)c1nc2ccccc2[nH]1)N1C(=O)c2ccccc2C1=O (stereo not drawn)	BAP1 block 39 | BAP1 inh conf inactive
CC(C)(C)NC(=O)NC(=O)COc1ccccc1C#N	SF-1 act 60
CCOc1ccc(OCC)c(NC(=O)c2[nH]c(C)c(C(C)=O)c2C)c1	BAP1 block 48 | BAP1 inh conf inactive
COc1ccccc1C(=O)OCC(=O)Nc1ccc(OC(F)F)cc1	none
COc1ccc(-c2nnc(SCC(=O)Nc3cccc(Cl)c3)o2)cc1	BAP1 block 41 | BAP1 inh conf inactive
CCOC(=O)CCC(NC(=O)c1ccc(NCN2C(=O)CCC2=O)cc1)C(=O)OCC (stereo not drawn)	none
CC1CCN(Cc2nc(-c3ccccc3)no2)CC1	SF-1 act 51
Cc1ccc(-c2cc(C(=O)OCC(=O)Nc3cc(C)on3)c3ccccc3n2)c(C)c1	BAP1 block 49 | BAP1 inh conf inactive
CC1CCc2nn(CC(=O)N3CCCCCC3)cc2C1 (stereo not drawn)	none
CSc1nnnn1-c1ccc(C(=O)OCC(=O)N2CCOCC2)cc1	none
CC(C)NC(=O)CN(Cc1ccccc1)S(=O)(=O)c1ccccc1	none
COc1ccc(OC)c(C2C(C(=O)Nc3ccccc3OC)=C(C)Nc3nc(CCCO)nn32)c1 (stereo not drawn)	none
Cc1ccc2[nH]c(=O)c(CN(CCO)Cc3nnnn3CCc3ccccc3)cc2c1	none
COc1ccc(CC(=O)Nc2ccc(-c3noc(-c4cccc(OC)c4)n3)cc2)cc1	BAP1 block 7.0 | BAP1 inh conf inactive
COc1ccc(-c2cc(C(F)(F)F)n3nc(C(=O)O)cc3n2)cc1OC	none
Cc1cc(C(=O)Nc2nc3c(s2)CCCC3)no1	none
O=C(Nc1nc(-c2cccs2)cs1)c1ccc(Cl)s1	RORA act 68
Cn1nc(-c2ccc(Cl)cc2)c2cc(C(=O)NC3CC3)sc21	BAP1 block 47 | BAP1 inh conf inactive
Cc1ccc(OCc2nc(C#N)c(NCc3ccco3)o2)cc1	none (no result: JNK3 inh)
Nc1nn(S(=O)(=O)c2cccc3nsnc23)cc1-c1ccc(Br)cc1	BAP1 block 42 | BAP1 inh conf inconclusive
CCCn1c(SCC(=O)Nc2ccccc2C(=O)OCC)nc2c1c(=O)n(C)c(=O)n2C	none
Cn1nnnc1Sc1ncnc2scc(-c3ccc(F)cc3)c12	none
COc1ccc2cc(C(c3nnnn3Cc3ccccc3)N3CCCCCC3)c(=O)[nH]c2c1 (stereo not drawn)	BAP1 block 38 | BAP1 inh conf 50
COc1cccc(C2CC(=O)N3CN(c4cccc(Cl)c4C)CSC3=C2C#N)c1OC (stereo not drawn)	none
O=c1[nH]c(SCc2n[nH]c(=S)n2-c2ccccc2)nc2ccccc12	none
O=C(O)CCc1ccc(-c2ccccc2)n1-c1cccc(O)c1	BAP1 block 47 (no result: E coli RNAP) | BAP1 inh conf inactive
CCS(=O)(=O)n1nc(-c2ccccc2)nc1N	none (no result: JNK3 inh)
Cc1cccc(CS(=O)(=O)Cc2ccc(C(=O)NCc3cccnc3)o2)c1	none
Cc1ccc(N2C(=O)[C@@H]3[C@H](C2=O)C2c4ccccc4C=CN2[C@@H]3C(=O)c2ccco2)c(C)c1 (stereo partly drawn)	BAP1 block 32.5 | BAP1 inh conf inactive
COc1ccccc1NC(=O)c1cc2n(n1)C(C(F)(F)F)CC(c1ccc3c(c1)OCO3)N2 (stereo not drawn)	none (not shown: BAP1 block)
CN(Cc1ccccc1)c1ncnc2ccc(Br)cc12	none
O=C1C(C=NCCCn2ccnc2)=C(O)c2ccccc21	none
CCOC(=O)c1nnn(-c2nonc2N)c1COc1cc(C)c(Cl)c(C)c1	BAP1 block 47 | BAP1 inh conf inactive
Cc1ccc(S(=O)(=O)CCc2nnc(NC(=O)c3cccs3)s2)cc1	none (no result: JNK3 inh, SF-1 act, E coli RNAP, RORA act)
CC(=O)C(C)Oc1ccc2c3c(c(=O)oc2c1)CCCCC3 (stereo not drawn)	SF-1 act 54 (not shown: BAP1 block)
O=C(Nc1cccc(-c2nc3cc(Cl)ccc3o2)c1)C1CCCO1 (stereo not drawn)	SF-1 act 81
Brc1ccc(C2Nc3cccc4cccc(c34)N2)o1	BAP1 block 43 | BAP1 inh conf inactive
CCOc1cccc2sc(NC(=O)c3ccc(Br)s3)nc12	BAP1 block 40 | BAP1 inh conf inactive
COc1cccc(NC(=O)c2cccnc2)c1	none
CCOC(=O)c1c(NC(=O)c2cccs2)sc(C)c1CC	BAP1 block 36 | BAP1 inh conf 59
CC(C)OC(=O)c1c(NC(=O)CCn2nnc3ccccc32)sc2c1CCCC2	BAP1 block 41.5 | BAP1 inh conf inactive
COc1ccc(-c2noc(-c3ccc(Cl)cc3)n2)cc1	BAP1 block 36, RORA act 49 | BAP1 inh conf inactive
Cc1ccc2nc(-c3ccccc3Cl)cc(C(=O)Nc3cc(C)on3)c2c1	none
N#Cc1c(N=Cc2ccccc2)oc(-c2ccccc2)c1-c1ccccc1	none (no result: JNK3 inh, SF-1 act, E coli RNAP, RORA act)
O=C(c1ccco1)[C@@H]1[C@@H]2C(=O)N(c3ccccc3)C(=O)[C@@H]2C2c3ccccc3C=CN21 (stereo partly drawn)	BAP1 block 41.0 | BAP1 inh conf inconclusive
CSc1nnc(-c2ccco2)c(-c2ccco2)n1	none

Source: PubChem BioAssay (several laboratories)
